Source: ChEMBL document CHEMBL1800033, “Refining the eosinophil cationic protein antibacterial pharmacophore by rational structure minimization” (J Med Chem, 2011)
Values after ≈ are worked out from the molar mass of the structure shown. Active and inactive are the calls of the source. The rule behind the calls is not given here. Where a SMILES comes first, the peptide text is derived from it. [ ]: non-standard residue; d: D form. Ahx = NCCCCCC(=O)O

What was measured:
Enterococcus faecium = test: Bactericidal activity against Enterococcus faecium ATCC 19434 after over night incubation; format: functional; details: read-out: MIC100
Outline: (§1)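 Overnight LB cultures (37 °C) diluted to about 5 × 10^5 CFU/mL; peptides in 10 mM sodium phosphate pH 7.5, serially diluted 10 to 0.2 μM, incubated with bacteria 4 h, then plated and grown overnight at 37 °C; MIC from two independent experiments, triplicate per concentration.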

Micrococcus luteus = test: Bactericidal activity against Micrococcus luteus ATCC 7468 after over night incubation; format: functional; details: read-out: MIC100; outline: as §1
Acinetobacter baumannii = test: Bactericidal activity against Acinetobacter baumannii ATCC 15308 after over night incubation; format: functional; details: read-out: MIC100; outline: as §1
Escherichia coli [1] = test: Bactericidal activity against Escherichia coli BL2 after over night incubation; format: functional; details: read-out: MIC100; outline: as §1
Pseudomonas sp. = test: Bactericidal activity against Pseudomonas sp. ATCC 15915 after over night incubation; format: functional; details: read-out: MIC100; outline: as §1
[2] = Toxicity in human RBC assessed as hemolytic activity after 4 hrs; format: cell-based, Erythrocyte; details: human red blood cells (RBC)
Outline: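 Fresh human RBCs washed thrice in PBS (35 mM phosphate, 0.15 M NaCl, pH 7.4), 2 × 10^7 cells/mL, incubated with peptide 4 h at 37 °C; supernatant A570 read, 100% lysis set by 10 s sonication; HC50 from sigmoidal fit.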

Staphylococcus aureus = test: Bactericidal activity against Staphylococcus aureus ATCC 502A after over night incubation; format: functional; details: read-out: MIC100; outline: as §1
Lipopolysaccharide (LPS) [3] = test: Displacement of BODIPY TR cadaverine from Escherichia coli serotype 0111:B4 lipopolysaccharide by fluorescent displacement assay
Outline: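 Bodipy TR cadaverine displacement: protein or peptide aliquots added to a stirred mix of LPS (10 μg/mL) and probe (10 μM) in 5 mM Hepes pH 7.5; fluorescence followed, effective displacement value (ED50) calculated.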

[4] = Induction of membrane damage in DOPC/DOPG large unilamellar vesicles model at <10 uM after 1 hr by leakage fluorescence assay; format: physicochemical
[5] = Induction of membrane damage in DOPC/DOPG large unilamellar vesicles model after 1 hr by leakage fluorescence assay; format: physicochemical; details: read-out: ED50 (the source's name)
Escherichia coli [6] = test: Antibacterial activity against Escherichia coli assessed as concentration required to cause minimum agglutination behavior after overnight incubation; format: functional
Outline: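 E. coli grown at 37 °C to mid-exponential phase (OD600 0.6), pelleted, resuspended in Tris-HCl, 0.15 M NaCl, pH 7.5 to A600 of 10; suspension incubated with peptide at 0.1–10 μM, 25 °C overnight; agglutination scored by visual inspection, reported as minimal agglutinating concentration.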

Lipopolysaccharide (LPS) [7] = test: Displacement of BODIPY TR cadaverine from Escherichia coli serotype 0111:B4 lipopolysaccharide at <10 uM by fluorescent displacement assay

Compound | ED50 (Lipopolysaccharide (LPS) [3]) | Activity (Lipopolysaccharide (LPS) [7]) | MIC (Enterococcus faecium) | MIC (Micrococcus luteus) | MIC (Acinetobacter baumannii) | MIC (Escherichia coli [1]) | MIC (Pseudomonas sp.) | HC50 at 4 h [2] | MIC (Staphylococcus aureus) | Activity [4] | EC50 [5] | Activity (Escherichia coli [6])
CC[C@H](C)[C@H](NC(=O)CNC(=O)[C@@H](NC(=O)[C@H](CCCCN)NC(=O)[C@H](CCCCN)NC(=O)[C@H](Cc1ccccc1)NC(=O)[C@H](CC(C)C)NC(=O)[C@H](CCCCN)NC(=O)[C@H](Cc1c[nH]c2ccccc12)NC(=O)[C@@H](N)CCCCN)[C@@H](C)CC)C(=O)NCC(=O)N[C@@H](C)C(=O)N[C@H](C(=O)N[C@@H](CC(C)C)C(=O)N[C@@H](CCCCN)C(=O)N[C@H](C(=O)N[C@@H](CC(C)C)C(=O)N[C@H](C(=O)N[C@H](C(=O)NCC(=O)N[C@@H](CC(C)C)C(=O)N1CCC[C@H]1C(=O)N[C@@H](C)C(=O)N[C@@H](CC(C)C)C(=O)N[C@H](C(=O)N[C@@H](CO)C(=O)O)[C@@H](C)CC)[C@@H](C)O)[C@@H](C)O)C(C)C)C(C)C |  |  | 1.5 µM (≈ 4.19 µg/mL) | 1.5 µM (≈ 4.19 µg/mL) | 0.88 µM (≈ 2.46 µg/mL) | 1.1 µM (≈ 3.08 µg/mL) | 0.6 µM (≈ 1.68 µg/mL) | 7.8 µM | 0.4 µM (≈ 1.12 µg/mL) |  |  | 
CC[C@H](C)[C@H](NC(=O)[C@H](C)NC(=O)[C@H](CCCNC(=N)N)NC(=O)[C@H](CCSC)NC(=O)[C@H](C)NC(=O)[C@@H](NC(=O)[C@@H](NC(=O)[C@H](CO)NC(=O)CCCCCNC(=O)[C@H](CO)NC(=O)[C@@H](NC(=O)[C@H](Cc1cnc[nH]1)NC(=O)[C@H](CCC(N)=O)NC(=O)[C@@H](NC(=O)[C@H](C)NC(=O)[C@H](Cc1ccccc1)NC(=O)[C@H](Cc1c[nH]c2ccccc12)NC(=O)[C@H](CCC(N)=O)NC(=O)[C@H](C)NC(=O)[C@H](CCCNC(=N)N)NC(=O)[C@@H](N)[C@@H](C)O)[C@@H](C)CC)[C@@H](C)CC)[C@@H](C)O)[C@@H](C)CC)C(=O)N[C@@H](CC(N)=O)C(=O)N[C@@H](CC(N)=O)C(=O)N[C@@H](Cc1ccc(O)cc1)C(=O)N[C@@H](CCCNC(=N)N)C(=O)N[C@@H](Cc1c[nH]c2ccccc12)C(=O)N[C@@H](CCCNC(=N)N)C(=O)O (H-TRAQWFAIQHIS[Ahx]STIAMRAINNYRWR-OH) | 1.6 µM |  | 1.5 µM (≈ 4.96 µg/mL) | 1.5 µM (≈ 4.96 µg/mL) | 0.88 µM (≈ 2.91 µg/mL) | 0.6 µM (≈ 1.98 µg/mL) | 1.5 µM (≈ 4.96 µg/mL) | 7.3 µM | 0.87 µM (≈ 2.88 µg/mL) |  | 820 nM | <1 µM
H-ISLNPPRSTIAMRAINNYRWRSKNQNTFLR-OH | 6.13 µM |  | 3.5 µM | 3.5 µM | 3.5 µM | 1.5 µM | 1.5 µM | 10.5 µM | 1.5 µM |  | 760 nM | 
H-RPPQFTRAQWFAIQHISLN-OH |  | inactive | > 10 µM | > 10 µM | > 10 µM | > 10 µM | > 10 µM | 11.2 µM | > 10 µM | Not Active |  | 
H-TIAMRAINNYRWRSKNQNTFLR-OH | 1.52 µM |  | 7 µM | 7 µM | 1.1 µM | 7 µM | 7 µM | 18.7 µM | 1.5 µM |  | 1250 nM | 

More lines, main results first:

ED50 (Lipopolysaccharide (LPS) [3]) | Activity (Lipopolysaccharide (LPS) [7]) | Compound | MIC (Enterococcus faecium) | MIC (Micrococcus luteus) | MIC (Acinetobacter baumannii) | MIC (Escherichia coli [1]) | MIC (Pseudomonas sp.) | HC50 at 4 h [2] | MIC (Staphylococcus aureus) | Activity [4] | EC50 [5] | Activity (Escherichia coli [6])
5.13 µM |  | CC[C@H](C)[C@H](NC(=O)[C@H](C)NC(=O)[C@H](CCCNC(=N)N)NC(=O)[C@H](CCSC)NC(=O)[C@H](C)NC(=O)[C@@H](NC(=O)[C@@H](NC(=O)[C@H](CO)NC(=O)CCCCCNC(=O)[C@H](Cc1cnc[nH]1)NC(=O)[C@H](CCC(N)=O)NC(=O)[C@@H](NC(=O)[C@H](C)NC(=O)[C@H](Cc1ccccc1)NC(=O)[C@H](Cc1c[nH]c2ccccc12)NC(=O)[C@H](CCC(N)=O)NC(=O)[C@H](C)N)[C@@H](C)CC)[C@@H](C)O)[C@@H](C)CC)C(=O)N[C@@H](CC(N)=O)C(=O)O (H-AQWFAIQH[Ahx]STIAMRAIN-OH) | > 10 µM | > 10 µM | > 10 µM | > 10 µM | > 10 µM | 15.2 µM | > 10 µM | Not Active |  | 
1.95 µM |  | CC[C@H](C)[C@H](NC(=O)[C@H](C)NC(=O)[C@H](Cc1ccccc1)NC(=O)[C@H](Cc1c[nH]c2ccccc12)NC(=O)[C@H](CCC(N)=O)NC(=O)[C@H](C)N)C(=O)N[C@@H](CCC(N)=O)C(=O)N[C@@H](Cc1cnc[nH]1)C(=O)NCCCCCC(=O)N[C@@H](CO)C(=O)N[C@H](C(=O)N[C@H](C(=O)N[C@@H](C)C(=O)N[C@@H](CCSC)C(=O)N[C@@H](CCCNC(=N)N)C(=O)N[C@@H](C)C(=O)N[C@H](C(=O)N[C@@H](CC(N)=O)C(=O)N[C@@H](CC(N)=O)C(=O)N[C@@H](Cc1ccc(O)cc1)C(=O)N[C@@H](CCCNC(=N)N)C(=O)N[C@@H](Cc1c[nH]c2ccccc12)C(=O)N[C@@H](CCCNC(=N)N)C(=O)O)[C@@H](C)CC)[C@@H](C)CC)[C@@H](C)O (H-AQWFAIQH[Ahx]STIAMRAINNYRWR-OH) | > 10 µM | > 10 µM | 7 µM (≈ 19.9 µg/mL) | 1.5 µM (≈ 4.27 µg/mL) | 3.5 µM (≈ 9.97 µg/mL) | 14.4 µM | 1.1 µM (≈ 3.13 µg/mL) |  | 1630 nM | 
2.43 µM |  | H-AQWFAIQHISLNPPRSTIAMRAINNYRWR-OH | 1.5 µM | 3.5 µM | 1.5 µM | 1.5 µM | 3.5 µM | 10.3 µM | 0.7 µM |  | 740 nM | <1 µM
1.58 µM |  | H-AQWFAIQHISLNPPRSTIAMRAINNYRWRSKNQNTFLR-OH | 1.5 µM | 1.5 µM | 0.88 µM | 0.45 µM | 1.5 µM | 10.5 µM | 0.7 µM |  | 400 nM | <1 µM
